Our source for the MIC, IC50 and ΔTm values is ChEMBL document CHEMBL5108008, “Drug screening approach against mycobacterial fatty acyl-AMP ligase FAAL32 renews the interest of the salicylanilide pharmacophore in the fight against tuberculosis” (Bioorg Med Chem, 2022).

In brackets after ≈: the same amount, converted by molar mass. Structures can show the parent of a compound that is named as a salt.

The subject of assay [1] is Mycobacterium tuberculosis. Briefly: Antimicrobial activity against Mycobacterium tuberculosis H37Rv incubated for 24 hrs and measured by MTT assay. The assay is classed as functional. In outline: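 Pellicle-grown Mtb bacilli were vortexed with glass beads, clumps removed by slow spin, and set to A600 0.1 in 7H9/0.2% glycerol. 2 µL compound in DMSO (1 mM, or 2-fold serial dilutions) went into 100 µL broth with 100 µL bacteria. Plates ran 6 d at 37 °C, then MTT (1 mg/mL) for 24 h, SDS solubilisation and A570. MIC was the lowest concentration inhibiting growth versus the untreated control.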

Assay [2] addresses T1, Long-chain-fatty-acid--AMP ligase FadD32 (Mycobacterium tuberculosis (strain ATCC 25618 / H37Rv), UniProt O53580).
T1 sequence (O53580 whole entry): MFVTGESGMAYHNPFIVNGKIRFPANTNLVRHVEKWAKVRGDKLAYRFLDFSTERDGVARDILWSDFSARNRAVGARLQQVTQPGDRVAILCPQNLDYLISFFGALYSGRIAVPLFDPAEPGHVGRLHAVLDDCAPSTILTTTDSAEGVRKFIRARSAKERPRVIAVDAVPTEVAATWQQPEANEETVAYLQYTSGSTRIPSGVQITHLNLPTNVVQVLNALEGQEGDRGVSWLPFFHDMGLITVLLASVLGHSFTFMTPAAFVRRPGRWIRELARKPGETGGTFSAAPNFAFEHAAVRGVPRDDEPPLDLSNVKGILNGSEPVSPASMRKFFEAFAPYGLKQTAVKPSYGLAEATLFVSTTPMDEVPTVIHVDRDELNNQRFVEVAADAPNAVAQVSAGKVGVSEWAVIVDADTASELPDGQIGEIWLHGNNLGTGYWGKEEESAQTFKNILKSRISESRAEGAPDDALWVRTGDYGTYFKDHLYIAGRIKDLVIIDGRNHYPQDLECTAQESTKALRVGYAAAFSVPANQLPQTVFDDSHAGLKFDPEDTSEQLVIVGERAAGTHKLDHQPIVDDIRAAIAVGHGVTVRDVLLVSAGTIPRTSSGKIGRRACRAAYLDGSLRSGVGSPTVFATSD
Nature of the assay: Inhibition of Mycobacterium tuberculosis FAAL32 using AMPC12 as substrate incubated for 50 mins and measured by spectrophotometric assay. In outline:
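Purified Mtb FAAL32 was run with lauric acid and ATP in HEPES pH 7.5, MgCl2, DTT and detergent. Pyrophosphatase coupling converted released PPi to Pi, read after 50 min as A630 with a phosphate colour reagent against a Pi calibration curve. Compounds (final 0.5–66 µM, DMSO) were added before the enzyme. IC50 came from a sigmoidal fit of percent inhibition.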

The target of assay [3] is T2, Long-chain-fatty-acid--AMP ligase FadD32 (Mycobacterium tuberculosis (strain ATCC 25618 / H37Rv)) (UniProt O53580).
T2 sequence (whole entry): T1 sequence (O53580 whole entry)
Briefly: Binding affinity to Mycobacterium tuberculosis FAAL32 assessed as change in melting temperature at 5 uM by NanoDSF assay. In outline:
(§1)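 nanoDSF used 0.5 µM purified FAAL32 with ligand at 0.5–10 µM in 50 mM HEPES pH 7.5, 500 mM NaCl, 5% DMSO. Samples sat 5 min at RT, then were heated 20–70 °C at 1 °C/min. Tm came from the F350/F330 fluorescence ratio; the DMSO-only protein was the reference.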
For orientation: In DSF a fluorescence change marks the thermal transition of the protein.

Assay [4] concerns the target T2, Long-chain-fatty-acid--AMP ligase FadD32 (Mycobacterium tuberculosis (strain ATCC 25618 / H37Rv)). Briefly: Binding affinity to Mycobacterium tuberculosis FAAL32 assessed as change in melting temperature at 2.5 uM by NanoDSF assay. In outline: as §1

`CCCCC(CC)CNC(=N)NC(=N)NCCCCCCNC(=N)NC(=N)NCC(CC)CCCC` (stereo unspecified) [ALEXIDINE DIHYDROCHLORIDE] registered a minimum inhibitory concentration (MIC) in assay [1] of over 1 µM.

Regarding `O=C(O)c1cn(C2CC2)c2cc(N3CCNCC3)c(F)cc2c1=O` [CIPROFLOXACIN], inhibition of growth in assay [1] (MIC) required 1.25 µM (≈ 0.414 µg/mL).

In assay [1], `Cc1cc(C(C#N)c2ccc(Cl)cc2)c(Cl)cc1NC(=O)c1cc(I)cc(I)c1O` (stereo unspecified) [CLOSANTEL] showed an MIC of 0.08 µM (≈ 0.053 µg/mL). Further, half-maximal inhibition in assay [2] (IC50) was put at 7.7 µM. In addition, the ΔTm in assay [3] was determined as 2.7 °C.

`Oc1c(Cl)cc(Cl)c(Cl)c1Cc1c(O)c(Cl)cc(Cl)c1Cl` [HEXACHLOROPHENE] had an MIC in assay [1] of 0.08 µM (≈ 0.0326 µg/mL).

In assay [1], `NNC(=O)c1ccncc1` [ISONIAZID] came in with a minimal inhibitory concentration (MIC) of 0.6 µM (≈ 0.0823 µg/mL). Against the preceding compound, the MIC is about 7.5-fold higher.

In assay [1], `Clc1ccc(COC(Cn2ccnc2)c2ccc(Cl)cc2Cl)c(Cl)c1` (stereo unspecified) [MICONAZOLE] registered a minimal inhibitory concentration (MIC) of over 1 µM.

In the case of `CC(C)(O)c1ccccc1CC[C@@H](SCC1(CC(=O)O)CC1)c1cccc(/C=C/c2ccc3ccc(Cl)cc3n2)c1` [MONTELUKAST], the MIC in assay [1] was over 1 µM.

In assay [1], `O=C(Nc1ccc([N+](=O)[O-])cc1Cl)c1cc(Cl)ccc1O` [NICLOSAMIDE] showed an MIC of under 0.4 µM.

`CC(=O)Oc1ccccc1C(=O)Nc1ncc([N+](=O)[O-])s1` [NITAZOXANIDE] showed an MIC in assay [1] of 10 µM (≈ 3.07 µg/mL). This lies in the double-digit micromolar range.

`O=C(Nc1cc(Cl)cc(Cl)c1O)c1c(O)c(Cl)cc(Cl)c1Cl` [OXYCLOZANIDE] had a minimal inhibitory concentration (MIC) in assay [1] of 0.32 µM (≈ 0.128 µg/mL).

In assay [1], `O=C(Nc1ccc(Oc2ccc(Cl)cc2)c(Cl)c1)c1cc(I)cc(I)c1O` [RAFOXANIDE] displayed an MIC of 0.08 µM (≈ 0.0501 µg/mL). In assay [4], the shift in melting temperature (ΔTm) came out at 2.7 °C.

In turn, `CCCCCCCCCCCCCCCC[N+](C)(C)CCN(Cc1ccc(OC)cc1)c1ncccn1` [THONZONIUM BROMIDE] gave an MIC in assay [1] of over 1 µM.

Take VERTEPORFIN: in assay [1], the minimal inhibitory concentration (MIC) was over 1 µM.

As usually defined, the MIC is the lowest concentration that inhibits growth of the organism. Higher therefore signals a less susceptible organism. A word on the IC50: it is the concentration at which inhibition is half-maximal. A lower IC50 goes with higher potency. A word on the ΔTm: it is the change in melting temperature against a reference sample.
